# pIC50: −log10 of the molar value.
# Assays:
# [1] = target: Potassium-transporting ATPase (Rattus norvegicus) (UniProt P09626+P18598); test: Inhibition of pentagastrin stimulated gastric acid secretion in anesthetized rat at 10 umol/kg upon intravenous administration; format: functional, organism-based; settings: Stomach
# [2] = target: T1, Potassium-transporting ATPase (Sus scrofa, UniProt P19156); test: […] inhibit the activity of K+ stimulated gastric ATPase; format: tissue-based, Stomach
# In short: (§1)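 Initial screen of K+-stimulated ATPase activity in a lyophilized gastric vesicle preparation at pH 7, in vitro.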
# Canis familiaris [3] = test: Inhibition of histamine stimulated gastric acid secretion was tested in heidenhain pouch dog at 4 uM/kg upon oral administration; format: functional, Canis lupus familiaris, Stomach
# [4] = target: T2, Potassium-transporting ATPase subunit beta (Rattus norvegicus) (UniProt P18598); test: Inhibition of pentagastrin stimulated gastric acid secretion in anesthetized rat upon intravenous administration; format: functional, organism-based; settings: Stomach
# T2 sequence (whole entry): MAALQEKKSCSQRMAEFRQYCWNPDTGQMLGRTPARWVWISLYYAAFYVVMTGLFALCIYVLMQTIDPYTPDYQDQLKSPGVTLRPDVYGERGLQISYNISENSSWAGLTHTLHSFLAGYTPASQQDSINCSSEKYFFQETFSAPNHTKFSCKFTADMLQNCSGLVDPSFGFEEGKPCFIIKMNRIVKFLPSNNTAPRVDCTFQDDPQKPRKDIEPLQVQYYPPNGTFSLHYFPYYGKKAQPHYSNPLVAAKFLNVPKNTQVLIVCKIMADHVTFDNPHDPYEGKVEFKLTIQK
# In short: (§2)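 Anesthetized rat with lumen-perfused stomach; acid secretion induced by pentagastrin; compound given intravenously.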
# Canis familiaris [5] = test: Inhibition of histamine stimulated gastric acid secretion was tested in heidenhain pouch dog at 1 umol/kg upon intravenous administration; format: functional; settings: Canis lupus familiaris, Stomach
# Canis familiaris [6] = test: Inhibition of histamine stimulated gastric acid secretion was tested in heidenhain pouch dog upon intravenous administration; format: functional; settings: Canis lupus familiaris, Stomach
# Rattus norvegicus [7] = test: Compound was evaluated for inhibition pentagastrin stimulated gastric acid secretion in anesthetized rat when administered intravenously.; format: functional; settings: Stomach, iv; in short: as §2
# [8] = target: T3, Potassium-transporting ATPase (Sus scrofa) (UniProt P18434+P19156); test: […] inhibit the activity of K+ stimulated gastric ATPase at 100 uM; format: tissue-based; settings: Stomach
# Canis familiaris [9] = test: Inhibition of histamine stimulated gastric acid secretion was tested in heidenhain pouch dog upon oral administration; format: functional; settings: Canis lupus familiaris, Stomach
# [10] = target: T1, Potassium-transporting ATPase; test: (§3) […] inhibit the activity of gastric H+/K+ ATPase; format: tissue-based, Stomach; in short: as §1
# Rattus norvegicus [11] = test: inhibition pentagastrin stimulated gastric acid secretion in anesthetized rat when compound (10 umol/kg) administered intravenously; format: functional, Stomach
# [12] = target: T3, Potassium-transporting ATPase (Sus scrofa); test: as §3; format: tissue-based; settings: Stomach; in short: as §1
# T1 sequence (P18434 whole entry): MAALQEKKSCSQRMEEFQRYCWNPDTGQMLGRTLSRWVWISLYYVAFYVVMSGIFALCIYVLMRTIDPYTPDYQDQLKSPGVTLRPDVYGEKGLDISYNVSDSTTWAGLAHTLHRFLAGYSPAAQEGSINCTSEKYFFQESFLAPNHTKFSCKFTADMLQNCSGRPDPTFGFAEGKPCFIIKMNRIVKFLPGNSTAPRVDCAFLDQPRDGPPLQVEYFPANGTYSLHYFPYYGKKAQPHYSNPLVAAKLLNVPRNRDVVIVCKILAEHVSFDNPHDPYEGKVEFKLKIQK
# T1 sequence (P19156 whole entry): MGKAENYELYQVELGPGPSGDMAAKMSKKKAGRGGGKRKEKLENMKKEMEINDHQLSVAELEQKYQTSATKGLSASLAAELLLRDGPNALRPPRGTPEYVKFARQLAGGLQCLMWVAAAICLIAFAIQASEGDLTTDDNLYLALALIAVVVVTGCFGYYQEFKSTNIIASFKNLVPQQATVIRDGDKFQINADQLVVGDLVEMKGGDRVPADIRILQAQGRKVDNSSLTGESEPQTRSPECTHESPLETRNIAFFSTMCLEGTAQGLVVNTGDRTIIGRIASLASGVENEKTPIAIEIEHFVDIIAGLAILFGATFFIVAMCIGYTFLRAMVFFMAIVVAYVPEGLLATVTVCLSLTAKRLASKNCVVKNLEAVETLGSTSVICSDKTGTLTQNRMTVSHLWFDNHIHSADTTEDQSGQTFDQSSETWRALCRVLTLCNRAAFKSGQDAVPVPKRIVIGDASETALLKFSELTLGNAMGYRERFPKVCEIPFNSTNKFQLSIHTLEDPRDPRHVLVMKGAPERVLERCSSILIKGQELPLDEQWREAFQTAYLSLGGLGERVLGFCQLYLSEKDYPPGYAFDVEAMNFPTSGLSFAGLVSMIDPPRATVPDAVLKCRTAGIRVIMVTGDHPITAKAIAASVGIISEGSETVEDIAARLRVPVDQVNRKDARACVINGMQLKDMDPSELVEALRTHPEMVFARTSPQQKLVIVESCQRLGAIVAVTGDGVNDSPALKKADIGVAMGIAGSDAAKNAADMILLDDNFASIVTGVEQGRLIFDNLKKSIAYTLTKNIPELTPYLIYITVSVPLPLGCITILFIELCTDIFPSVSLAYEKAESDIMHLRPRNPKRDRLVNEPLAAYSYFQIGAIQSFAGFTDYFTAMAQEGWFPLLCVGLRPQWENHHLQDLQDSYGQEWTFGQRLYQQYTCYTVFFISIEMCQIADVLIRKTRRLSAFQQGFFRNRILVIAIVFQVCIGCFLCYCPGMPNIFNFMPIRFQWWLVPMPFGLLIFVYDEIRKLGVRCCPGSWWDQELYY
SMILES,inhibition [1],pIC50 [2],also measured
CCCCNC(=O)c1cnc2c(OC)cccc2c1Nc1ccccc1C,30%,4.19,–
CCC(=O)c1cnc2c(OC)cccc2c1Nc1ccccc1C,–,6.40,Inhibition (Canis familiaris [3]): 92.3%; ED50 [4]: 1.39 µmol/kg; inhibition in vivo at 1 µmol/kg (Canis familiaris [5]): 80.9%
CCOC(=O)c1cnc2c(OC)cccc2c1Nc1ccccc1C.Cl,–,–,Inhibition (Canis familiaris [3]): 11.1%; ED50 (Canis familiaris [6]): 0.49 µmol/kg; ED50 (Rattus norvegicus [7]): 8.23 µmol/kg
COc1cccc2c(Nc3ccccc3C)c(C)cnc12,12.5%,5.21,–
CCCSc1cnc2ccccc2c1Nc1ccccc1C,11%,5.29,–
CCC[S+]([O-])c1cnc2ccccc2c1Nc1ccccc1C (stereo not given),21%,–,inhibition [8]: 19%
COc1cccc2c(Nc3ccccc3C)c(C(=O)NC(C)(C)CO)cnc12,13%,–,inhibition [8]: 26%
CCNC(=O)c1cnc2c(OC)cccc2c1Nc1ccccc1C,58%,5.53,–
CCOC(=O)c1cnc2c(OC)cccc2c1Oc1ccccc1C,–,–,inhibition [8]: 13%
CN/C(=N\CCSCc1nc[nH]c1C)NC#N [CIMETIDINE],–,–,ED50 (Canis familiaris [6]): 1.7 µmol/kg; ED50 (Canis familiaris [9]): 8.5 µmol/kg
CCOC(=O)c1cnc2ccccc2c1Nc1ccccc1C,49%,6.22,–
CCC(CC)C(=O)c1cnc2c(OC)cccc2c1Nc1ccccc1C,55%,5.74,–
COc1cccc2c(Nc3ccccc3C)c(C(=O)C(C)(C)C)cnc12,63%,5.59,Inhibition (Canis familiaris [3]): 11.3%
COc1cccc2c(Nc3ccccc3C)c(C(=O)c3ccccc3)cnc12,–,4.79,–
CO/N=C(\C)c1cnc2c(OC)cccc2c1Nc1ccccc1C,–,4.69,–
COc1cccc2c(Nc3ccccc3C)c(C(=O)C(C)C)cnc12,–,5.96,Inhibition (Canis familiaris [3]): 44.6%; ED50 [4]: 1.92 µmol/kg; inhibition in vivo at 1 µmol/kg (Canis familiaris [5]): 75%
Cc1ccccc1Nc1c(Br)cnc2ccccc12,31%,4.85,–
C=CCNC(=O)c1cnc2c(OC)cccc2c1Nc1ccccc1C,38%,5.46,–
CCCC(O)c1cnc2c(OC)cccc2c1Nc1ccccc1C (stereo not given),–,4.26,–
CCOC(=O)c1cnc2c(OC)cccc2c1Nc1ccccc1.Cl,–,–,pIC50 [10]: 5.45; Inhibition (Rattus norvegicus [11]): 38%
Cc1ccccc1Nc1ccnc2ccccc12,16%,5.84,–
CCCC(=O)c1cnc2ccccc2c1Nc1ccccc1C,–,6.01,ED50 [4]: 5.45 µmol/kg; inhibition in vivo at 1 µmol/kg (Canis familiaris [5]): 45.4%

SMILES,inhibition [1],pIC50 [2],also measured
COc1cccc2c(Nc3ccccc3C)c(C(=O)N3CCCC3)cnc12,15%,–,inhibition [8]: 20%
CCCNC(=O)c1cnc2c(OC)cccc2c1Nc1ccccc1C,40%,4.66,–
COc1cccc2c(Nc3ccccc3C)c(C(=O)C3CCCC3)cnc12,56%,5.77,Inhibition (Canis familiaris [3]): 55.7%
CCOC(=O)c1cnc2c(OC)cccc2c1N(C)c1ccccc1,–,4.05,–
COc1cccc2c(Nc3ccccc3C)c(C(=O)NCc3ccccc3)cnc12,13%,4.31,–
COc1cccc2c(Nc3ccccc3C)ccnc12,–,7.00,ED50 [4]: 12.7 µmol/kg
Cc1ccccc1Nc1c([N+](=O)[O-])cnc2ccccc12,30%,–,–
COc1cccc2c(Nc3ccccc3C)c(CO)cnc12,–,–,pIC50 [10]: 4.93; Inhibition (Rattus norvegicus [11]): 5%
CCCC(=O)c1cnc2c(OC)cccc2c1Nc1ccccc1C,–,5.98,ED50 (Canis familiaris [6]): 0.26 µmol/kg; ED50 (Canis familiaris [9]): 1.6 µmol/kg; ED50 [4]: 2.62 µmol/kg
COc1cccc2c(Nc3ccccc3C)c(C(C)=O)cnc12,–,5.32,ED50 [4]: 13.2 µmol/kg; inhibition in vivo at 1 µmol/kg (Canis familiaris [5]): 11%
COc1cccc2c(Nc3ccccc3C)c(C(=O)O)cnc12,–,–,inhibition [12]: 30%
COc1cccc2c(Nc3ccccc3C)c(C(C)O)cnc12 (stereo not given),–,4.62,–
COc1cccc2c(Nc3ccccc3C)c(C(=O)OCCN(C)C)cnc12,19%,4.36,–
Cc1ccccc1Nc1c(N)cnc2ccccc12,27%,4.51,–
CCCC(=O)c1cnc2c(OC)cccc2c1Nc1ccccc1,34%,5.40,–
COc1cccc2c(Nc3ccccc3C)c(C(=O)C3CCC3)cnc12,47%,5.92,–
CNC(=O)c1cnc2c(OC)cccc2c1Nc1ccccc1C,–,–,pIC50 [10]: 5.17; Inhibition (Rattus norvegicus [11]): 28%
CCCc1cnc2c(OC)cccc2c1Nc1ccccc1C,34%,5.06,–
COCC(=O)c1cnc2c(OC)cccc2c1Nc1ccccc1C,–,4.92,ED50 [4]: 12.2 µmol/kg
CCCCCC(=O)c1cnc2c(OC)cccc2c1Nc1ccccc1C,–,5.56,ED50 [4]: 10.7 µmol/kg
COc1cccc2c(Nc3ccccc3C)c(C(=O)C3CCCCC3)cnc12,42%,5.42,–
COc1cccc2c(Nc3ccccc3C)c(C(N)=O)cnc12,–,–,pIC50 [10]: 4.82

# Source: ChEMBL document CHEMBL1126123, “Reversible inhibitors of the gastric (H+/K+)-ATPase. 3. 3-substituted-4-(phenylamino)quinolines” (J Med Chem, 1992)
